In PubChem BioAssay:
Calls of active or inactive are those of the source.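 The calls were made as follows, unless noted: active = GFP response above 150% of the DMSO level; inconclusive = fewer than 70 events counted for a yeast strain; inactive = the rest.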

Columns and labels:
[1] = RPL19A-GFP modulators, yeast TOR pathway, confirmation, cell-based, S. cerevisiae, flow cytometry, cherry picks, mother/daughter gates (AID 2270;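 active = GFP response below 50% of the DMSO control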); conditions: S. cerevisiae RPL19A-GFP strain, 3 h, at 10 µM, stronger effect = lower value, 100 = same GFP as DMSO wells
[2] = LAP4-GFP expression modulators in yeast, confirmation, cell-based, cherry picks, flow cytometry, mother/daughter gates (AID 2271;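 active = GFP response above 150% of the DMSO control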;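 also: ratio of sample to DMSO plate mean so 100% equals DMSO level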); conditions: S. cerevisiae LAP4-GFP strain, 3 h, at 10 µM, stronger effect = higher value, 100 means same as DMSO control
Procedure, shortened: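 Material: Alexa 633-stained baker's yeast GFP-fusion strain; Compound dosing: single test-compound dose, 10 µM final; Incubation: 30 °C, 3 h compound incubation, rotating; Detection: HT flow cytometry, GFP fluorescence channel; Control set: positive rapamycin (400 ng/mL), negative DMSO.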

[3] = modulators of MEP2-GFP levels in yeast, confirmation, S. cerevisiae, flow cytometry GFP, cherry picks (AID 2272;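 active = GFP response above 150% of the DMSO control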;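 also: ratio of well signal to plate DMSO mean so 100% equals DMSO level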); conditions: S. cerevisiae MEP2-GFP strain, 3 h, at 10 µM, stronger effect = higher value
[4] = AGP1-GFP expression modulators, hit retest, confirmation, cell-based, flow cytometry, S. cerevisiae, cherry picks (AID 2273);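 also: median GFP channel fluorescence over the whole cell population gate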; conditions: S. cerevisiae AGP1-GFP strain, 3 h, at 10 µM
[5] = modulators of CIT2-GFP expression in yeast, confirmation, S. cerevisiae, GFP fusion, cherry picks, mother/daughter gates (AID 2274); conditions: S. cerevisiae CIT2-GFP strain, flow cytometry, 3 h, at 10 µM, stronger effect = higher value
[6] = measured here: daughter cell gate
[7] = measured here: mother cell gate
[8] = measured here: daughter cell gate response
[9] = measured here: mother cell gate response

| Structure (SMILES) | GFP response vs DMSO [1] | GFP response vs DMSO [1, 6] [%] | GFP response vs DMSO [1, 7] [%] | GFP response relative to DMSO [2] | GFP response relative to DMSO [2, 8] [%] | GFP response relative to DMSO [2, 9] [%] | GFP response vs DMSO [3] | GFP response, % of DMSO [4] | GFP response, % of DMSO [5] | GFP response, % of DMSO [5, 6] [%] | GFP response, % of DMSO [5, 7] [%] |
| --- | --- | --- | --- | --- | --- | --- | --- | --- | --- | --- | --- |
| CCN(CC)c1ccc2cc(-c3nc4ccccc4[nH]3)c(=O)oc2c1 | 108% (inactive) | 106 | 111 | 107% (inactive) | 99.3 | 113 | 185% (active) | 108% (inactive) | 135% (inactive) | 132 | 136 |
| CCOC(=O)Cc1csc(NC(=O)CCCCCN2C(=O)c3cccc4cccc(c34)C2=O)n1 | 98.7% (inactive) | 99.3 | 99.3 | 88.4% (inactive) | 87.8 | 89.7 | 102% (inactive) | 98.2% (inactive) | 102% (inactive) | 98.3 | 101 |
| COc1ccc(C(=O)/C=C2/C(=O)Nc3ccccc32)cc1OC | 98.2% (inactive) | 98.8 | 99.3 | 97.7% (inactive) | 96.5 | 97.5 | 99.5% (inactive) | 97.5% (inactive) | 95% (inactive) | 94.6 | 93.3 |
| O=C(COC(=O)c1ccc(NS(=O)(=O)c2cccs2)cc1O)Nc1nc2ccccc2s1 | 101% (inactive) | 100 | 101 | 91.4% (inactive) | 92.5 | 93.1 | 102% (inactive) | 98.5% (inactive) | 102% (inactive) | 98.1 | 104 |
| COc1ccc(N2C(=O)C(Cl)=C(Nc3ccccc3O)C2=O)cc1 | 99.6% (inactive) | 98.8 | 100 | 102% (inactive) | 101 | 103 | 112% (inactive) | 98.8% (inactive) | 100% (inactive) | 95.6 | 99.3 |
| CCN(CC)CCCN(C(=O)c1ccc(Br)cc1)c1nc(-c2ccc(OC)cc2)cs1 | 96.5% (inactive) | 97.3 | 96.9 | 95.3% (inactive) | 99 | 94.4 | 101% (inactive) | 97.9% (inactive) | 95.8% (inactive) | 95.8 | 98.2 |
| O=Nc1c(O)c2ccccc2c2ccccc12 | 113% (inactive) | 109 | 111 | 114% (inactive) | 113 | 119 | 111% (inactive) | 104% (inactive) | 107% (inactive) | 106 | 105 |
| Cc1ccc(-c2nc(NC(=O)c3nn(C)cc3[N+](=O)[O-])sc2C)cc1 | 100% (inactive) | 97.3 | 101 | 98.7% (inactive) | 97.2 | 101 | 102% (inactive) | 101% (inactive) | 96.5% (inactive) | 91.5 | 97.7 |
| CCN(CC)C(=O)c1ccc(-c2cccs2)s1 | 95.4% (inactive) | 94.6 | 96.4 | 107% (inactive) | 106 | 108 | 94.1% (inactive) | 99.9% (inactive) | 98.3% (inactive) | 97.2 | 97.3 |
| CCOc1ccc(S(=O)(=O)n2ccnc2C)cc1 | 99.7% (inactive) | 100 | 98.4 | 96.2% (inactive) | 97.2 | 98.3 | 102% (inactive) | 102% (inactive) | 104% (inactive) | 103 | 104 |
| O=C(CS(=O)c1ccccc1[N+](=O)[O-])Oc1ccc(Br)cc1 (stereo unspecified) | 101% (inactive) | 105 | 96.5 | 168% (active) | 167 | 164 | 101% (inactive) | 107% (inactive) | 98.6% (inactive) | 105 | 91.5 |
| O=C(CCc1ccc(S(=O)(=O)N2CCOCC2)cc1)Oc1ccccc1 | 99.6% (inactive) | 101 | 99.2 | 111% (inactive) | 112 | 109 | 123% (inactive) | 97.2% (inactive) | 110% (inactive) | 110 | 109 |
| Cc1ccc(C(=O)NNC(=S)NC(=O)c2ccco2)cc1 | 112% (inactive) | 113 | 109 | 120% (inactive) | 117 | 121 | 115% (inactive) | 103% (inactive) | 108% (inactive) | 114 | 102 |
| O=C1C=CC(=O)N1c1ccc(O)cc1 | 96.6% (inactive) | 96.9 | 85.9 | 196% (active) | 192 | 192 | 100% (inactive) | 90% (inactive) | 96.9% (inactive) | 116 | 84.3 |
| COc1cccc(CNC(=O)CCC(=O)N2Cc3cccc(OC)c3Oc3ncccc32)c1OC | 99.4% (inactive) | 99.9 | 99.2 | 95.4% (inactive) | 96 | 94 | 102% (inactive) | 100% (inactive) | 104% (inactive) | 105 | 104 |
| Cc1ccc(S(=O)(=O)N2CCCC2C(=O)OCc2ccco2)cc1 (stereo unspecified) | 103% (inactive) | 103 | 103 | 89% (inactive) | 92.5 | 92.1 | 107% (inactive) | 97.6% (inactive) | 112% (inactive) | 111 | 112 |
